Results taken from ChEMBL document CHEMBL4513216, “Probing the Open Global Health Chemical Diversity Library for Multistage-Active Starting Points for Next-Generation Antimalarials” (ACS Infect Dis, 2020).

Assay: Toxicity liver stage against HepG2, at 10uM
Assay type: cell-based
Design: test concentration 10 uM, cell line HepG2-A16-CD81EGFP
Conditions: human, HepG2-A16-CD81EGFP cells; read-out: INHIBITION
In short: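 Uninfected HepG2-A16-CD81EGFP cells, 3 × 10^3 per well, 1536-well, plated on prespotted compound at 10 μM final, parasite-free screening media added to match infected plates; puromycin 10 μM positive, DMSO 0.5% negative; run in parallel with 48 h PbLuc assay at 37 °C, 5% CO2; viability by CellTiter-Glo luminescence, normalized to controls.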

Row | SMILES | cytotoxicity at 10 µM
1 | Cc1c(C(C)Nc2ncnc3sccc23)cnn1C (stereo unspecified) | 40.1%
2 | c1ccc2c(Cc3nnc([C@H]4CCN(C5CCOCC5)C4)o3)c[nH]c2c1 | 2.9%
3 | COCCN1CCc2nc(SCc3ccc(F)cc3)[nH]c(=O)c2C1 | -2.33%
4 | CCCOc1c(Cl)cc(C(=O)N2CCOC23CCN(C)CC3)cc1Cl | 8.17%
5 | O=c1c(NCCNCCO)c(N2CCN(c3ccccc3)CC2)c1=O | -7.76%
6 | CCS(=O)(=O)N1CCC2(CCCN(c3ncc(F)cn3)C2)C1 (stereo unspecified) | 10.3%
7 | CS(=O)(=O)N1CCCCC12CCN(c1nncs1)CC2 | 10.6%
8 | O=C(NC1CCCC1)c1cc2c(s1)CCN2C(=O)c1ccccc1 | 6.55%
9 | COc1ccc(-c2cnc(NC(C)=O)[nH]2)cc1 | -0.825%
10 | Cc1c(C)n(Cc2ccccn2)c2nc3c(c(N)c12)CCCCC3 | 3.3%
11 | COc1cccc(CN2CCCCCC2c2cccc(C)c2)c1O (stereo unspecified) | 7.6%
12 | CCc1cnc2c(c1NCc1cccc(OC)c1)c(=O)n(C)c(=O)n2C | 24.8%
13 | CC(Cn1cc(Br)cn1)C(=O)Nc1ccc(Cl)cn1 (stereo unspecified) | 34%
14 | CCN1CC(Oc2ccc(Cl)cc2)=NC(SCC(=O)c2ccccc2)=N1 | 0.515%
15 | O=C1CNc2ncnc(N3CCN(Cc4cccc(F)c4)CC3)c2N1 | 7.88%
16 | CN(C)CCNC(=O)CCn1ncc2c(Cl)cccc21 | 5.92%
17 | COCCNC(=O)CCn1ncc2c(Cl)cccc21 | 10.5%
18 | Cc1c(Cl)c(C(=O)NN2CCOCC2)nn1C | 7.47%
19 | Cc1nc(C(=O)N2CCOCC2)cc(N2CCC(C(N)=O)CC2)n1 | 1.82%
20 | O=C1CCC(c2nc(C3CCNCC3)no2)N1 (stereo unspecified) | -3.96%
21 | Cc1ncc(CN2CC[C@@](C)(O)[C@H](Oc3cccc(F)c3)C2)cn1 | -13.4%
22 | CC(C)(N)C(=O)N1CCC(c2nccnc2Oc2cccc(F)c2)CC1 | -13.2%
23 | CCn1cc(C(=O)N2CCCC(c3nccs3)C2)cn1 (stereo unspecified) | -4.19%

Row | SMILES | cytotoxicity at 10 µM
24 | CS(=O)(=O)N1CC2(CCN(C3COC3)C2)Cc2ccccc21 (stereo unspecified) | 11.9%
25 | O=C(Nc1c(N2CCCC2)cccc1N1CCCC1)c1ccccn1 | -25.7%
26 | CCC(=O)N1CCCN(Cn2nc(C)c(Br)c2C)CC1 | 6.1%
27 | O=C(CN1CCCS1(=O)=O)Nc1cccc(COC2CCCCC2)c1 | 0.568%
28 | CC(C)OCCN1CCC(Nc2ncccn2)CC1 | -1%
29 | COC(=O)C(NC(=O)c1cc(F)cc(F)c1)c1cccnc1 (stereo unspecified) | -39.1%
30 | COc1ccc(C)cc1CCNS(=O)(=O)c1ccc2c(c1)CCC(=O)N2 | -45.5%
31 | CC(C)SCc1cccc(NC(=O)NCCc2nnc[nH]2)c1 | -46.1%
32 | COc1ccc(Oc2ncccc2NC(=O)N2CCOCC2)cc1 | 9.11%
33 | Cc1cccc(-c2noc(Cn3nc(C(N)=O)ccc3=O)n2)c1 | -1.15%
34 | Cc1ccc(CNc2cc3c(cc2Cl)NC(=O)CO3)cc1C | 0.651%
35 | Cn1ccc2c(C(=O)NCCCN3CCCC3)cccc21 | -18.3%
36 | Cc1nc(CCNC(=O)NCC(c2ccco2)N(C)C)cs1 (stereo unspecified) | 7.26%
37 | CN1CCN(Cc2ccccc2CNC(=O)c2ccc(Cl)cc2F)CC1 | 15.5%
38 | Cc1ccc(-c2ccc(C(=O)NCCS(N)(=O)=O)c(F)c2)cc1 | 11.3%
39 | CCc1n[nH]c(C2CN(C(=O)CCCn3cccn3)CCO2)n1 (stereo unspecified) | -6.69%
40 | Cc1cc(N2CCC(N(C)C(=O)c3ccccc3F)CC2)nc(C)n1 | 25.5%
41 | Cc1cnc(CNc2ccccc2CN(C)C(=O)c2cccs2)o1 | -3.83%
42 | CN(C)c1nccc(N(C)Cc2nc3ccccc3n2C)n1 | 0.482%
43 | COCC(C)(C#N)NC(=O)c1cn(-c2cccc(Cl)c2F)nn1 (stereo unspecified) | 0.472%
44 | COc1cc(NC(=O)N2CCCC2c2nncn2C)ccc1Br (stereo unspecified) | 5.67%
45 | O=C(NCCCn1cncn1)c1ccc(-c2ccco2)[nH]c1=O | 2.87%
46 | CCN1CCN(C(=O)Cc2ccc(S(=O)(=O)C(F)F)cc2)CC1 | -6.43%

Row | SMILES | cytotoxicity at 10 µM
47 | Cc1cc(C)n(Cc2cccc(C(=O)N(CCC#N)CCC#N)c2)n1 | 13.1%
48 | Cc1c(C(=O)NS(=O)(=O)c2ccc(F)cc2)cnn1CC(C)C | -6.63%
49 | COCCN(CCOC)S(=O)(=O)N(C)Cc1ccncc1 | 8.07%
50 | COc1cccc(C(O)CN2CCN(C(=O)CCC(C)C)CC2)c1 (stereo unspecified) | -46.9%
51 | CC(=O)N1CCCCCC1C1CCN(Cc2nc(C3CC3)no2)CC1 (stereo unspecified) | -56.4%
52 | O=C(CN1CCCC(c2ccn[nH]2)C1)Nc1nncs1 (stereo unspecified) | -43.9%
53 | CC(c1nc(C2CC2)no1)N1CCN(c2ccc(C#N)cn2)CC1 (stereo unspecified) | 1.18%
54 | Cc1oncc1C(=O)N1CC[C@H]2[C@@H]1CCC(=O)N2CC1CC1 | 6.42%
55 | Cc1ccc2c(n1)N(CC1CC1)CCN(Cc1cnn(C)c1)C2 | -2.91%
56 | CC(C)n1c2ccccc2c2c1cc(C(=O)NCCO)n2C(=O)N(C)C | -93.8%
57 | COCCn1c2c(ccc1=O)CC(NCc1cnn(C)c1)CC2 (stereo unspecified) | -103%
58 | Cn1cc(C[C@H]2[C@H](N3CCOCC3)CCN2C(=O)c2ccc[nH]2)cn1 | -75%
59 | C[C@@H]1C[C@@H]2CCN(Cc3ccccn3)C[C@H]2O1 | -75.9%
60 | Fc1cnc(N2CCCC3(CCN(Cc4nccs4)C3)C2)nc1 (stereo unspecified) | -67.9%
61 | Cc1nc(CN2CCCC(CCc3ccc(F)c(F)c3)C2)c[nH]1 (stereo unspecified) | -10.4%
62 | COCc1cn(C2CCN(CCC(C)c3ccccc3)CC2)nn1 (stereo unspecified) | 6.39%
63 | Cc1ccc(-n2cc(CN3CCOCC3)c(-c3cccc(C)c3)n2)cc1 | -0.906%
64 | Cc1ccc(N2CCCC(c3[nH]ncc3-c3ccccc3)C2)nn1 (stereo unspecified) | 2.51%
65 | COCc1ncc(CN2CCC(Oc3ccc(OC)cc3)CC2)cn1 | -5.72%
66 | CCn1cc(CN2CCN(Cc3cccc(OC)c3)C(=O)C2)cc1C#N | 2.96%
67 | CC(C)c1cc(C(=O)N2CCCC2c2nc(-c3ccccc3)no2)[nH]n1 (stereo unspecified) | -4.5%
68 | O=C(Nc1ccccc1-c1ccccc1)N1C[C@@H]2CNC[C@]2(C(=O)O)C1 | -40.5%
69 | COCCC1(CO)CCCN(C(=O)c2cccnc2O)C1 (stereo unspecified) | -50.7%

Row | SMILES | cytotoxicity at 10 µM
70 | O=C(c1cnc[nH]1)N1CCC(Oc2cccnc2)CC1 | 6.87%
71 | CCc1c(O)nc(SCC(=O)Nc2ccccc2)n(C(C)CC)c1=O (stereo unspecified) | 0.585%
72 | COCCN1CCN(Cc2nccs2)[C@H]2CS(=O)(=O)C[C@H]21 | -1.82%
73 | CCc1[nH]c2c(CNc3nccc(N)n3)cc(F)cc2c1C | -8.36%
74 | COc1cccc(C2CCN2C(=O)c2cc(C(C)C)on2)c1 (stereo unspecified) | -2.96%
75 | Cc1ncc(CN2CCC3(CC2)CC(=O)N(C)C3)cn1 | 9.8%
76 | COc1cccc(OCCCc2cc(C#N)ccn2)c1 | -9.72%
77 | COc1cccc(OC2CN(C(=O)CCn3cnnn3)C2)c1 | -0.0726%
78 | O=C(O)CC1COCCN1CCCc1ccccc1 (stereo unspecified) | -0.541%
79 | Cc1nc(-c2cccnc2)ncc1C(=O)N1CCCCC(N)C1 (stereo unspecified) | 7.57%
80 | Cc1ccc(C(=O)N2CCC(n3cc(CO)nn3)CC2)cn1 | -1.72%
81 | COc1coc(CN2CCCC(CCc3c(F)cccc3F)C2)cc1=O (stereo unspecified) | 1.18%
82 | CNS(=O)(=O)c1cc(C)c2[nH]c(=O)cc(C)c2c1 | -7.76%
83 | Cc1nc(N2C[C@H]3CNC[C@H]3C2)c2sccc2n1 | 9.26%
84 | NC(=O)C1CCN(C(=O)c2cc(S(=O)(=O)N3CCCC3)cs2)CC1 | -43.9%
85 | Cn1ccc(C2CCCCN2C(=O)c2cccc(-n3cccn3)c2)n1 (stereo unspecified) | -0.874%
86 | COc1ccc2c(c1)OCC(Cc1cnc(N)c(C)c1)C2 (stereo unspecified) | -1.23%
87 | Cc1ccc(N2CCC(C(O)c3cccs3)CC2)nn1 (stereo unspecified) | -49.1%
88 | Nc1nccc(N[C@H]2CN(CC(=O)NC3CCCCC3)C[C@@H]2C2CC2)n1 | -0.208%
89 | CSc1ccccc1CN1CCn2nc(CNC(C)=O)cc2C1 | -17%
90 | Cc1c(O)oc(-c2ccc(Br)cc2)nc1=O | -1.56%
91 | c1cnnc(N2CCCC(NCc3nc(-c4ccco4)no3)C2)c1 (stereo unspecified) | -20%
92 | Cc1ccc(NC2CCN(C(=O)c3cccc4[nH]ncc34)CC2)nn1 | -13.7%

Row | SMILES | cytotoxicity at 10 µM
93 | Cc1ccc(NC2CCN(C(=O)c3ccc(F)cc3Cl)CC2)nn1 | -14.1%
94 | Cc1cccc(OCCC(=O)N2CCCN(CC(N)=O)CC2)c1C | -7.28%
95 | CC1CN(Cc2noc(C3CC3)n2)CCN1Cc1nccn1C (stereo unspecified) | -10%
96 | Cc1cccc(C)c1OCCC(=O)N1CCC(c2nncn2C)CC1 | -12%
97 | CCN(CCc1ccccc1)Cn1nc(C)c2c(C)onc2c1=O | -5.18%
98 | CCn1cc(NC(=O)CCc2ccc3c(c2)OCCCO3)cn1 | -9.26%
99 | CN(C)C(=O)c1cn[nH]c1C1CCCN1Cc1nccn1C (stereo unspecified) | -1.08%
100 | Cc1nc(NCc2ccco2)nc2c1COCC21CCNC1 (stereo unspecified) | 10.3%
101 | CO[C@@H]1CCN(C(=O)Cc2ccc(F)cc2)[C@@H]1Cc1cccnc1 | 10.1%
102 | Cc1ccc(CN2CCC3(CC2)CC(c2cccnc2)C(=O)N3C)o1 (stereo unspecified) | -2.71%
103 | c1cncc(OCc2noc3c2CN(Cc2ccsc2)CC3)c1 | 4.76%
104 | COc1ccccc1OCC(=O)N1C[C@@H]2CN(C)CCO[C@@H]2C1 | -2.94%
105 | CC(C)n1cnc2c(-c3cccnc3)nc(C3CCNCC3)cc21 | -114%
106 | CC(C)CS(=O)(=O)N1CCC2(CN(c3cccc(F)c3)C(=O)CN2C)C1 (stereo unspecified) | -75.2%
107 | O=C(c1ccc(F)cc1)N1C[C@@H]2COC[C@]2(COc2cccnc2)C1 | -100%
108 | CCN(C)c1ncnc2c1CCN(CC1CCOC1)CC2 (stereo unspecified) | -79.3%
109 | CC(C)(CO)Nc1cc(-c2cn[nH]c2)ncn1 | -1.44%
110 | Cc1ccc(C2c3c(n[nH]c3C)N=C3COC(=O)C32)cc1C (stereo unspecified) | 74.9%
111 | O=C(Nc1ccccc1)N1C[C@@H]2C[C@H](C(=O)N3CCOCC3)[C@H](C1)O2 | 7.53%
